Data reported in ChEMBL document CHEMBL3046095, “Synthesis and antiviral activities of amide derivatives containing the alpha-aminophosphonate moiety” (J Agric Food Chem, 2008).
Converted amounts (≈) assume the structure as drawn.

What follows are compounds tested on Tobacco mosaic virus (assay: Antiviral activity against Tobacco mosaic virus (TMV) pre-treated with compound for 30 min followed by inoculation on left side of Nicotiana tabacum leaves assessed as virus inactivation effect measured 3 to 4 days post viral infection).
Assay type: functional, organism-based
How it was run: (§1)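 Inactivation assay on N. tabacum leaves, with a solvent–virus mixture inoculated as control. Local lesion numbers were recorded 3–4 d after inoculation, three repetitions per compound. Inhibition % was derived from mean lesion counts relative to control.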
`CCCOP(=O)(OCCC)C(NC(=O)c1ccccc1C(F)(F)F)c1ccccc1` (stereo not drawn) [DIPROPYL PHENYL(2-(TRIFLUOROMETHYL)BENZAMIDO)METHYLPHOSPHONATE] gave an EC50 of 199 µg/mL (≈ 449 µM).
Work on `CCCOP(=O)(OCCC)C(NC(=O)c1cc(OC)c(OC)c(OC)c1)c1ccccc1` (stereo not drawn) [DIPROPYL PHENYL(3,4,5-TRIMETHOXYBENZAMIDO)METHYLPHOSPHONATE] yielded an EC50 of 210 µg/mL (≈ 451 µM).
In the case of `CCCOP(=O)(OCCC)C(NC(=O)c1cccc(F)c1)c1ccccc1` (stereo not drawn) [DIPROPYL(3-FLUOROBENZAMIDO)(PHENYL)METHYLPHOSPHONATE], the EC50 is reported as 150 µg/mL (≈ 381 µM).
With `CNCC(=O)N[C@@H](CO)C(=O)N[C@H]1[C@H](O)[C@@H](O)[C@H](n2ccc(N)nc2=O)O[C@@H]1C(N)=O` [NINGNANMYCIN] the EC50 was 55.6 µg/mL (≈ 125 µM).

The compounds below were run on Tobacco mosaic virus (assay: Antiviral activity against Tobacco mosaic virus (TMV) pre-treated with 62.5 ug/mL compound for 30 min followed by inoculation on left side of Nicotiana tabacum leaves assessed as virus inactivation effect measured 3 to 4 days post viral infection).
Assay type: functional
How it was run: as §1
With `CCCOP(=O)(OCCC)C(NC(=O)c1ccccc1C(F)(F)F)c1ccccc1` (stereo not drawn) [DIPROPYL PHENYL(2-(TRIFLUOROMETHYL)BENZAMIDO)METHYLPHOSPHONATE] the Activity was 31.2%.
`CCCOP(=O)(OCCC)C(NC(=O)c1cc(OC)c(OC)c(OC)c1)c1ccccc1` (stereo not drawn) [DIPROPYL PHENYL(3,4,5-TRIMETHOXYBENZAMIDO)METHYLPHOSPHONATE] gave an Activity of 28.8%.
Compound `CCCOP(=O)(OCCC)C(NC(=O)c1cccc(F)c1)c1ccccc1` (stereo not drawn) [DIPROPYL(3-FLUOROBENZAMIDO)(PHENYL)METHYLPHOSPHONATE] has an Activity of 40.1%.
`CNCC(=O)N[C@@H](CO)C(=O)N[C@H]1[C@H](O)[C@@H](O)[C@H](n2ccc(N)nc2=O)O[C@@H]1C(N)=O` [NINGNANMYCIN] showed an Activity of 69%.

These compounds were tested on Tobacco mosaic virus (assay: Antiviral activity against Tobacco mosaic virus (TMV) pre-treated with 125 ug/mL compound for 30 min followed by inoculation on left side of Nicotiana tabacum leaves assessed as virus inactivation effect measured 3 to 4 days post viral infection).
Assay type: functional
How it was run: as §1
Work on `CCCOP(=O)(OCCC)C(NC(=O)c1ccccc1C(F)(F)F)c1ccccc1` (stereo not drawn) [DIPROPYL PHENYL(2-(TRIFLUOROMETHYL)BENZAMIDO)METHYLPHOSPHONATE] yielded an Activity of 39.2%.
`CCCOP(=O)(OCCC)C(NC(=O)c1cc(OC)c(OC)c(OC)c1)c1ccccc1` (stereo not drawn) [DIPROPYL PHENYL(3,4,5-TRIMETHOXYBENZAMIDO)METHYLPHOSPHONATE] gave an Activity of 30.3%.
In the case of `CCCOP(=O)(OCCC)C(NC(=O)c1cccc(F)c1)c1ccccc1` (stereo not drawn) [DIPROPYL(3-FLUOROBENZAMIDO)(PHENYL)METHYLPHOSPHONATE], the Activity is reported as 46%.
`CNCC(=O)N[C@@H](CO)C(=O)N[C@H]1[C@H](O)[C@@H](O)[C@H](n2ccc(N)nc2=O)O[C@@H]1C(N)=O` [NINGNANMYCIN] showed an Activity of 78.4%.

These compounds were tested on Tobacco mosaic virus (assay: Antiviral activity against Tobacco mosaic virus (TMV) pre-treated with 250 ug/mL compound for 30 min followed by inoculation on left side of Nicotiana tabacum leaves assessed as virus inactivation effect measured 3 to 4 days post viral infection).
Assay type: functional
How it was run: as §1
In the case of `CCCOP(=O)(OCCC)C(NC(=O)c1ccccc1C(F)(F)F)c1ccccc1` (stereo not drawn) [DIPROPYL PHENYL(2-(TRIFLUOROMETHYL)BENZAMIDO)METHYLPHOSPHONATE], the Activity is reported as 60%.
Compound `CCCOP(=O)(OCCC)C(NC(=O)c1cc(OC)c(OC)c(OC)c1)c1ccccc1` (stereo not drawn) [DIPROPYL PHENYL(3,4,5-TRIMETHOXYBENZAMIDO)METHYLPHOSPHONATE] has an Activity of 61%.
`CCCOP(=O)(OCCC)C(NC(=O)c1cccc(F)c1)c1ccccc1` (stereo not drawn) [DIPROPYL(3-FLUOROBENZAMIDO)(PHENYL)METHYLPHOSPHONATE] was tested, and the Activity was 65%.
With `CNCC(=O)N[C@@H](CO)C(=O)N[C@H]1[C@H](O)[C@@H](O)[C@H](n2ccc(N)nc2=O)O[C@@H]1C(N)=O` [NINGNANMYCIN] the Activity was 100%.

What follows are compounds tested on Tobacco mosaic virus (assay: Antiviral activity against Tobacco mosaic virus (TMV) inoculated on whole Nicotiana tabacum leaves followed by smearing with compound solution on left side of leaves assessed as viral infection curative effect measured 3 to 4 days post viral infection).
Assay type: functional, organism-based
How it was run: (§2)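 Whole same-age growing N. tabacum leaves were dip-inoculated with TMV at 6 × 10^-3 mg/mL, then washed with water and dried. Compound solution was smeared on left half, solvent on right half as control. Local lesions were counted 3–4 d after inoculation, three repetitions per compound. Inhibition % = (control mean lesions − treated mean lesions)/control mean lesions × 100.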
`CCCOP(=O)(OCCC)C(NC(=O)c1ccccc1C(F)(F)F)c1ccccc1` (stereo not drawn) [DIPROPYL PHENYL(2-(TRIFLUOROMETHYL)BENZAMIDO)METHYLPHOSPHONATE] gave an EC50 of 422 µg/mL (≈ 952 µM).
Compound `CCCOP(=O)(OCCC)C(NC(=O)c1cc(OC)c(OC)c(OC)c1)c1ccccc1` (stereo not drawn) [DIPROPYL PHENYL(3,4,5-TRIMETHOXYBENZAMIDO)METHYLPHOSPHONATE] has an EC50 of 250 µg/mL (≈ 537 µM).
`CCCOP(=O)(OCCC)C(NC(=O)c1cccc(F)c1)c1ccccc1` (stereo not drawn) [DIPROPYL(3-FLUOROBENZAMIDO)(PHENYL)METHYLPHOSPHONATE] showed an EC50 of 546 µg/mL (≈ 1390 µM).
`CNCC(=O)N[C@@H](CO)C(=O)N[C@H]1[C@H](O)[C@@H](O)[C@H](n2ccc(N)nc2=O)O[C@@H]1C(N)=O` [NINGNANMYCIN] showed an EC50 of 246 µg/mL (≈ 555 µM).

What follows are compounds tested on Tobacco mosaic virus (assay: Antiviral activity against Tobacco mosaic virus (TMV) inoculated on whole Nicotiana tabacum leaves followed by smearing with 125 ug/mL compound solution on left side of leaves assessed as viral infection curative effect measured 3 to 4 days post viral infection).
Assay type: functional
How it was run: as §2
`CCCOP(=O)(OCCC)C(NC(=O)c1ccccc1C(F)(F)F)c1ccccc1` (stereo not drawn) [DIPROPYL PHENYL(2-(TRIFLUOROMETHYL)BENZAMIDO)METHYLPHOSPHONATE] was tested, and the Activity was 31.6%.
In the case of `CCCOP(=O)(OCCC)C(NC(=O)c1cc(OC)c(OC)c(OC)c1)c1ccccc1` (stereo not drawn) [DIPROPYL PHENYL(3,4,5-TRIMETHOXYBENZAMIDO)METHYLPHOSPHONATE], the Activity is reported as 40.9%.
Work on `CCCOP(=O)(OCCC)C(NC(=O)c1cccc(F)c1)c1ccccc1` (stereo not drawn) [DIPROPYL(3-FLUOROBENZAMIDO)(PHENYL)METHYLPHOSPHONATE] yielded an Activity of 12.9%.
Work on `CNCC(=O)N[C@@H](CO)C(=O)N[C@H]1[C@H](O)[C@@H](O)[C@H](n2ccc(N)nc2=O)O[C@@H]1C(N)=O` [NINGNANMYCIN] yielded an Activity of 40.9%.

Each compound was assayed on Tobacco mosaic virus (assay: Antiviral activity against Tobacco mosaic virus (TMV) inoculated on whole Nicotiana tabacum leaves followed by smearing with 250 ug/mL compound solution on left side of leaves assessed as viral infection curative effect measured 3 to 4 days post viral infection).
Assay type: functional
How it was run: as §2
Work on `CCCOP(=O)(OCCC)C(NC(=O)c1ccccc1C(F)(F)F)c1ccccc1` (stereo not drawn) [DIPROPYL PHENYL(2-(TRIFLUOROMETHYL)BENZAMIDO)METHYLPHOSPHONATE] yielded an Activity of 38%.
`CCCOP(=O)(OCCC)C(NC(=O)c1cc(OC)c(OC)c(OC)c1)c1ccccc1` (stereo not drawn) [DIPROPYL PHENYL(3,4,5-TRIMETHOXYBENZAMIDO)METHYLPHOSPHONATE] was tested, and the Activity was 50.6%.
Work on `CCCOP(=O)(OCCC)C(NC(=O)c1cccc(F)c1)c1ccccc1` (stereo not drawn) [DIPROPYL(3-FLUOROBENZAMIDO)(PHENYL)METHYLPHOSPHONATE] yielded an Activity of 21%.
`CNCC(=O)N[C@@H](CO)C(=O)N[C@H]1[C@H](O)[C@@H](O)[C@H](n2ccc(N)nc2=O)O[C@@H]1C(N)=O` [NINGNANMYCIN] gave an Activity of 51%.

What follows are compounds tested on Tobacco mosaic virus (assay: Antiviral activity against Tobacco mosaic virus (TMV) inoculated on whole Nicotiana tabacum leaves followed by smearing with 500 ug/mL compound solution on left side of leaves assessed as viral infection curative effect measured 3 to 4 days post viral infection).
Assay type: functional
How it was run: as §2
`CCOP(=O)(OCC)C(NC(=O)c1cccc(F)c1)c1ccccc1F` (stereo not drawn) showed an Activity of 6.2%.
Work on `CCCOP(=O)(OCCC)C(NC(=O)c1ccccc1C(F)(F)F)c1ccccc1` (stereo not drawn) [DIPROPYL PHENYL(2-(TRIFLUOROMETHYL)BENZAMIDO)METHYLPHOSPHONATE] yielded an Activity of 53.7%.
Compound `CCCOP(=O)(OCCC)C(NC(=O)c1cc(OC)c(OC)c(OC)c1)c1ccccc1` (stereo not drawn) [DIPROPYL PHENYL(3,4,5-TRIMETHOXYBENZAMIDO)METHYLPHOSPHONATE] has an Activity of 55%.
In the case of `CCCOP(=O)(OCCC)C(NC(=O)c1cccc(F)c1)c1ccccc1` (stereo not drawn) [DIPROPYL(3-FLUOROBENZAMIDO)(PHENYL)METHYLPHOSPHONATE], the Activity is reported as 43%.
`CNCC(=O)N[C@@H](CO)C(=O)N[C@H]1[C@H](O)[C@@H](O)[C@H](n2ccc(N)nc2=O)O[C@@H]1C(N)=O` [NINGNANMYCIN] showed an Activity of 55.4%.

These compounds were tested on Tobacco mosaic virus (assay: Antiviral activity against Tobacco mosaic virus (TMV) pre-treated with 500 ug/mL compound for 30 min followed by inoculation on left side of Nicotiana tabacum leaves assessed as virus inactivation effect measured 3 to 4 days post viral infection).
Assay type: functional
How it was run: as §1
In the case of `CCOP(=O)(OCC)C(NC(=O)c1cccc(F)c1)c1ccccc1F` (stereo not drawn), the Activity is reported as 70.7%.
For `CCCOP(=O)(OCCC)C(NC(=O)c1ccccc1C(F)(F)F)c1ccccc1` (stereo not drawn) [DIPROPYL PHENYL(2-(TRIFLUOROMETHYL)BENZAMIDO)METHYLPHOSPHONATE], the Activity was 80%.
`CCCOP(=O)(OCCC)C(NC(=O)c1cc(OC)c(OC)c(OC)c1)c1ccccc1` (stereo not drawn) [DIPROPYL PHENYL(3,4,5-TRIMETHOXYBENZAMIDO)METHYLPHOSPHONATE] gave an Activity of 83.4%.
`CCCOP(=O)(OCCC)C(NC(=O)c1cccc(F)c1)c1ccccc1` (stereo not drawn) [DIPROPYL(3-FLUOROBENZAMIDO)(PHENYL)METHYLPHOSPHONATE] gave an Activity of 86.6%.
Compound `CNCC(=O)N[C@@H](CO)C(=O)N[C@H]1[C@H](O)[C@@H](O)[C@H](n2ccc(N)nc2=O)O[C@@H]1C(N)=O` [NINGNANMYCIN] has an Activity of 100%.

What follows are compounds tested on Tobacco mosaic virus (assay: Antiviral activity against Tobacco mosaic virus (TMV) inoculated on 500 ug/mL compound smeared Nicotiana tabacum leaves assessed as protective effect against viral infection measured 3 to 4 days post viral infection).
Assay type: functional
How it was run: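 Half-leaf assay on same-age growing Nicotiana tabacum leaves: compound solution smeared on left half, solvent on right half as control. After 12 h, leaves scattered with silicon carbide were brush-inoculated with TMV at 6 × 10^-3 mg/mL. Local lesions were counted 3–4 d post-inoculation, three repetitions. Inhibition % = (control mean lesions − treated mean lesions)/control mean lesions × 100.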
Work on `CCOP(=O)(OCC)C(NC(=O)c1cccc(F)c1)c1ccccc1F` (stereo not drawn) yielded an Activity of 41%.
Work on `CCCOP(=O)(OCCC)C(NC(=O)c1ccccc1C(F)(F)F)c1ccccc1` (stereo not drawn) [DIPROPYL PHENYL(2-(TRIFLUOROMETHYL)BENZAMIDO)METHYLPHOSPHONATE] yielded an Activity of 44%.
For `CCCOP(=O)(OCCC)C(NC(=O)c1cc(OC)c(OC)c(OC)c1)c1ccccc1` (stereo not drawn) [DIPROPYL PHENYL(3,4,5-TRIMETHOXYBENZAMIDO)METHYLPHOSPHONATE], the Activity was 58.8%.
Work on `CCCOP(=O)(OCCC)C(NC(=O)c1cccc(F)c1)c1ccccc1` (stereo not drawn) [DIPROPYL(3-FLUOROBENZAMIDO)(PHENYL)METHYLPHOSPHONATE] yielded an Activity of 50.9%.
In the case of `CNCC(=O)N[C@@H](CO)C(=O)N[C@H]1[C@H](O)[C@@H](O)[C@H](n2ccc(N)nc2=O)O[C@@H]1C(N)=O` [NINGNANMYCIN], the Activity is reported as 60.2%.
